What was measured:
Format in all cases: ADME, organism-based
Rattus norvegicus = assay: Dose normalized AUC (0 to 24 hrs) in Sprague-Dawley rat at 2 mg/kg, po; design: dose 2 mg/kg, route oral; settings: in vivo
Outline: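 Sprague–Dawley rats dosed orally at 2 mg/kg, alongside a separate 1 mg/kg iv arm. Plasma exposure was followed over 0–24 h after the oral dose. AUC was normalized to dose and expressed as μM h kg/mg.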

[1] = Plasma concentration in Sprague-Dawley rat at 100 mg/kg, po after 6 hrs; design: dose 100 mg/kg, route oral
Outline: (§1)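 SD rats given a single 100 mg/kg oral dose, n=5. Plasma and whole brain were taken 6 h later. Drug concentrations were measured in both, the brain-to-plasma ratio was derived from them, and whole-brain Aβ42 was reported as percent change.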

[2] = Volume of distribution at steady state in Sprague-Dawley rat at 1 mg/kg, iv and 2 mg/kg, po; settings: in vivo, read-out: Vdss
Outline: (§2)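 SD rat pharmacokinetics: 1 mg/kg iv and 2 mg/kg po. Plasma clearance and Vd were determined. Half-life came from the iv arm.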

[3] = Drug level in Sprague-Dawley rat brain at 100 mg/kg, po after 6 hrs; design: dose 100 mg/kg, route oral; settings: read-out: Drug uptake; outline: as §1
[4] = Half life in Sprague-Dawley rat at 1 mg/kg, iv; design: dose 1 mg/kg, route intravenous; settings: in vivo; outline: as §2
[5] = Plasma clearance in Sprague-Dawley rat at 1 mg/kg, iv and 2 mg/kg, po; outline: as §2
[6] = Oral bioavailability in Sprague-Dawley rat at 2 mg/kg; settings: in vivo; outline: as §2
[7] = Ratio of drug level in brain to plasma in Sprague-Dawley rat at 100 mg/kg, po after 6 hrs; design: dose 100 mg/kg, route oral; settings: read-out: BPR; outline: as §1
[8] = Plasma concentration in Sprague-Dawley rat at 60 mg/kg, po after 6 hrs; design: dose 60 mg/kg, route oral
Outline: (§3)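 Single 60 mg/kg oral dose in SD rats. Plasma and brain drug exposure and central Aβ42 were assessed 6 h post-dose.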

[9] = Drug level in Sprague-Dawley rat brain at 60 mg/kg, po after 6 hrs; design: dose 60 mg/kg, route oral; settings: read-out: Drug uptake; outline: as §3

AUC/dose (Rattus norvegicus) [µM·kg·h/mg]	concentration at 6 h [1] [µM]	Vd [2] [L/kg]	concentration at 6 h [3] [µM]	half-life [4] [h]	clearance [5] [mL/min/kg]	bioavailability [6] [%]	Kp at 6 h [7]	concentration at 6 h [8] [µM]	concentration at 6 h [9] [µM]	Structure (SMILES)
1.4	47	7.1	56	7.7	24	41	1.2	–	–	COc1cc(-c2cn(Cc3ccc(C(C)(C)C)cc3)nn2)ccc1-n1cnc(C)c1
2.6	–	2.8	–	5.4	13.7	49	–	40	9.4	COc1cc(-c2cn(Cc3ccc(-c4nc5ccccc5o4)cc3)nn2)ccc1-n1cnc(C)c1

From ChEMBL document CHEMBL1817592, “Triazoles as γ-secretase modulators” (Bioorg Med Chem Lett, 2011)
